Drawing on ChEMBL document CHEMBL1137689, “Amines and oximes derived from deoxybenzoins as Helicobacter pylori urease inhibitors” (Eur J Med Chem, 2009), this text covers inhibition and IC50 for 25 molecules.

Experiment [1] addresses Urease subunit alpha/Urease subunit beta (Helicobacter pylori (strain ATCC 700392 / 26695) (Campylobacterpylori)) (UniProt P69996+P14916). The experiment can be described thus: Inhibition of Helicobacter pylori ATCC 43504 urease assessed as ammonia production at 400 ug/mL by indophenol method. A digest of the protocol: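 Crude urease prepared from H. pylori ATCC 43504 grown 24 h at 37 °C in brucella broth with 10% heat-inactivated horse serum, microaerobic (5% O2, 10% CO2, 85% N2). Cells washed in PBS pH 7.4, stored -80 °C; urease in equal-volume glycerol kept at 4 °C. Enzyme (4U) preincubated with compound 3 h at room temperature; ammonia production read by indophenol method; percent inhibition.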

Experiment [2] addresses Urease subunit alpha/Urease subunit beta (Helicobacter pylori (strain ATCC 700392 / 26695) (Campylobacterpylori), UniProt P69996). The experiment can be described thus: Inhibition of Helicobacter pylori ATCC 43504 urease assessed as ammonia production by indophenol method. A digest of the protocol:
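Crude urease from H. pylori cells, grown 24 h at 37 °C microaerobically (5% O2, 10% CO2, 85% N2) in brucella broth with 10% heat-inactivated horse serum. Cells were washed in PBS pH 7.4 and stored at -80 °C; the extract was kept 1:1 in glycerol at 4 °C. Enzyme (4U) was preincubated with compound 3 h at room temperature. Percent inhibition was screened at 400 µg/mL; IC50 also determined.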

Calls of active or inactive are those of the source. No cut-off for these calls is given here.

Sequence of Urease subunit alpha/Urease subunit beta (Helicobacter pylori (strain ATCC 700392 / 26695) (Campylobacterpylori)) (P14916 whole entry, looked up): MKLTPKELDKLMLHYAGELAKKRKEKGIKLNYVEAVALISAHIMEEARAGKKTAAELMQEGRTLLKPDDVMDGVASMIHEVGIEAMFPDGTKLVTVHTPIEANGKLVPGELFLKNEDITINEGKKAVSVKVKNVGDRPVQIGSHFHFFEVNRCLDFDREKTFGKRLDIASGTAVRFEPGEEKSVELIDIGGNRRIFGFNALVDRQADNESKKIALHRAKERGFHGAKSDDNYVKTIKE
Sequence of Urease subunit alpha/Urease subunit beta (Helicobacter pylori (strain ATCC 700392 / 26695) (Campylobacterpylori)) (P69996 whole entry, looked up): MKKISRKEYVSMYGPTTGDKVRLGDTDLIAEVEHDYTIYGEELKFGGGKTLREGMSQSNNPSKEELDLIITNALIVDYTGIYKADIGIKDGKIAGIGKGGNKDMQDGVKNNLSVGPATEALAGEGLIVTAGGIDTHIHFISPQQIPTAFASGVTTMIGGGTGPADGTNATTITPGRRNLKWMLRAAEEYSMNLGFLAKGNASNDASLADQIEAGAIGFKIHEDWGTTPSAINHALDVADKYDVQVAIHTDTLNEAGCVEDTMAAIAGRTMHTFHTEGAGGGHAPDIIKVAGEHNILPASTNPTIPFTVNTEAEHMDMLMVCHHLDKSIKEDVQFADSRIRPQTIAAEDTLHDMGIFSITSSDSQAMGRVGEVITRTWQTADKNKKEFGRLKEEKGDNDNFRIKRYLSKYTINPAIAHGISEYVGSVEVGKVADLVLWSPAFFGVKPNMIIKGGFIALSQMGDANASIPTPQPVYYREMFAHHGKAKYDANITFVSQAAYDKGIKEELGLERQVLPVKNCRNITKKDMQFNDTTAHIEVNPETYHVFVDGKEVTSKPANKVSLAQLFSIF
Sequence of Urease subunit alpha/Urease subunit beta (P69996 whole entry): as the sequence (P69996 whole entry, looked up) above
Sequence of Urease subunit alpha/Urease subunit beta (P14916 whole entry, further chain): as the sequence (P14916 whole entry, looked up) above

For the molecule `NC(Cc1ccc(O)cc1)c1c(O)cc(O)cc1O` (stereo unspecified), the inhibition in experiment [1] came out at 28%.

`O=C(Cc1ccc(F)cc1)c1ccc(O)c(O)c1O`: in experiment [1], the inhibition turned out to be 44%.

Consider `CC(=O)NO` [ACETOHYDROXAMIC ACID], for which the IC50 in experiment [2] amounted to 11 µM.

With `O=C(Cc1ccc([N+](=O)[O-])cc1)c1ccc(O)cc1O`, the inhibition result in experiment [1] was “inactive”.

Take `COc1ccc(C/C(=N\O)c2ccc(O)cc2O)cc1`: the inhibition in experiment [1] is 36%.

For `O=C(Cc1ccc(O)cc1)c1c(O)cc(O)cc1O`, the inhibition entry in experiment [1] was “inactive”.

As to `NC(Cc1ccc(F)cc1)c1ccc(O)c(O)c1O` (stereo unspecified), in experiment [1], the inhibition turned out to be 80%.

For `O=C(Cc1ccc(F)cc1)c1ccc(O)cc1O`, the inhibition in experiment [1] is 16%.

On to `COc1ccc(C/C(=N/O)c2ccc(OC)c(OC)c2OC)cc1`, for which, in experiment [1], the inhibition entry was “inactive”.

Turning to `COc1ccc(CC(=N)c2ccc(OC)c(OC)c2OC)cc1`, in experiment [1], the inhibition amounted to 11%.

On to `NC(Cc1ccc([N+](=O)[O-])cc1)c1ccc(O)cc1O` (stereo unspecified), for which, in experiment [1], the inhibition entry is “inactive”.

`O/N=C(\Cc1ccc(O)cc1)c1c(O)cc(O)cc1O`: in experiment [1], the inhibition amounted to 13%.

As to `COc1cc(O)c(C(N)Cc2ccc(OO)cc2)c(OC)c1` (stereo unspecified), the inhibition result in experiment [1] was “inactive”.

For `COc1c(O)cc(O)c(/C(Cc2ccc(O)cc2)=N/O)c1O`, the inhibition in experiment [1] was determined as 38%.

With `O/N=C(\Cc1ccc(O)cc1)c1ccc(O)c(O)c1`, the inhibition in experiment [1] worked out at 62%.

For `COc1ccc(CC(=O)c2ccc(OC)c(OC)c2OC)cc1`, in experiment [1], the inhibition result was “inactive”.

With `O/N=C(/Cc1ccc(O)cc1)c1ccc(O)c(O)c1O`, the inhibition in experiment [1] worked out at 73%.

`COc1cc(O)c(C(=O)Cc2ccc(OO)cc2)c(OC)c1`: the inhibition entry in experiment [1] was “inactive”.

Take `O/N=C(\Cc1ccc(F)cc1)c1ccc(O)c(O)c1O`: the inhibition in experiment [1] was found to be 55%.

For the molecule `O/N=C(/Cc1ccc(F)cc1)c1ccc(O)cc1O`, the inhibition in experiment [1] came to 23%.

Consider `COc1cc(O)c(/C(Cc2ccc(OO)cc2)=N/O)c(OC)c1`, for which the inhibition in experiment [1] is 15%.

On to `O=[N+]([O-])c1ccc(C/C(=N/O)c2ccc(O)cc2O)cc1`, for which, in experiment [1], the inhibition result is “inactive”.

For the molecule `NC(Cc1ccc(O)cc1)c1ccc(O)c(O)c1O` (stereo unspecified), in experiment [1], the inhibition was determined as 97.3%. The IC50 in experiment [2] was determined as 47 µM.

For `COc1ccc(CC(N)c2ccc(O)cc2O)cc1` (stereo unspecified), the inhibition in experiment [1] was 73%.

`NC(Cc1ccc(F)cc1)c1ccc(O)cc1O` (stereo unspecified): in experiment [1], the inhibition came to 48%.
